Assay outcomes (PubChem BioAssay)
Most compounds without a hit are left out; they make up all but 4.5% or so of the library.
TAAR1 agonist = human TAAR1 agonists, primary screen, Fluo-8 calcium fluorescence, CHO RD-HGA16 cells; vehicle wells 0%, saturating PEA agonist 100%; activation, % at 3 µM; actives 0.99% (n = 360,000); AID 624467, 2012;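 active = activation above the mean activation of all test compounds in the run plus 3 SD, cut at about 38% in these data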
Target sequence (Q96RJ0 whole entry, looked up): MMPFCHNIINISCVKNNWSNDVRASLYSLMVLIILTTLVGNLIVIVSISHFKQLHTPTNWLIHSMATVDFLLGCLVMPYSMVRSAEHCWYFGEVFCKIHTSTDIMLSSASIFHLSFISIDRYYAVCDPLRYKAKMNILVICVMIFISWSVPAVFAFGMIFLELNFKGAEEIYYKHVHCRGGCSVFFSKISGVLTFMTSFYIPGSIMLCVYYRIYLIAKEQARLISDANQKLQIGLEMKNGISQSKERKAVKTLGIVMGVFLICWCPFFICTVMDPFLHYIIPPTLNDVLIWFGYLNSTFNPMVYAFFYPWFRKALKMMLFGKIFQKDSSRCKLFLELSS
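Assay system – CHO-derived RD-HGA16 cells with stable Gα16 and human TAAR1 · Compound dosing – one-point dosing at 3 µM (nominal) · Incubation – 17-24 h seeding, 75 min 37 °C dye, 30 min RT · Measured by – kinetic Fluo-8 calcium fluorescence · Control set – DMSO vehicle as 0%, PEA at EC100 as 100% · Repeats – single well for each compound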
CHO parental Ca = ATP-evoked calcium signal inhibitors, parental CHO, primary screen, counter-screen for OX1R antagonist project, cell-based, fluorescence, Fluo-8 calcium dye; AID 463079, 2010; inhibition, % at 5.6 µM; actives 0.63% (n = 330,000); parental CHO-K1, ATP-induced calcium, Fluo-8 fluorescence;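 active = inhibition above that plate's mean sample inhibition plus 3 SD, cut at about 26% in these data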;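 also: 0% = ATP-challenged DMSO wells and 100% = DMSO wells without ATP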
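Test system: untransfected parental CHO cell line; also added: ATP stimulus; dosing: 5.6 µM, single dose; signal: calcium-sensitive Fluo-8 fluorescence; measure: percent inhibition of ATP-evoked calcium rise, normalized to controls; benchmarks: low control ATP plus DMSO, high control DMSO only; replication: one well per compound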
OX1R antag-1 = OX1R (HCRTR1) antagonists, primary screen, fluorescence, CHO/OX1R cells, Fluo-8 calcium, orexin A; actives 0.43% (n = 330,000); Fluo-8 calcium fluorescence; inhibition, % at 5 µM;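 active = inhibition above its plate's threshold, mean inhibition of all tested compounds on the plate plus 3 SD, cut at about 37% in these data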;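 also: 0% = orexin A challenge wells and 100% = SB-334867-A antagonist wells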
GPR7 antagonist = GPR7 receptor antagonists, primary screen, cell-based, fluorescence, single concentration | GPR7-expressing cells, fluorescence antagonist assay | actives 1.1% (n = 290,000) | inhibition, % at 4.4 µM | Neuropeptides B/W receptor type 1 (Homo sapiens), P48145 | AID 1861, 2009; in the data active = inhibition above about 16%, passing the limit was not always enough;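 also: cells stimulated with the agonist NPW; 0% = agonist with vehicle and 100% = vehicle without agonist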
Target sequence (P48145 whole entry, looked up): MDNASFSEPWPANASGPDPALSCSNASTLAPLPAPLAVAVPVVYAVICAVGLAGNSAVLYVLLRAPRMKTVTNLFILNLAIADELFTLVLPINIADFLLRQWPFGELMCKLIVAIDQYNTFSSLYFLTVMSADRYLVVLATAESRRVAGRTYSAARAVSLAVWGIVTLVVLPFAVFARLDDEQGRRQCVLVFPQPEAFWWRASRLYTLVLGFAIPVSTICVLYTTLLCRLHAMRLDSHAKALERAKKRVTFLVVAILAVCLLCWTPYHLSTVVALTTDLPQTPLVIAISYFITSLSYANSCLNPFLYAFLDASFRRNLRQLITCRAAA
TAAR1 antag = human TAAR1 antagonists, primary screen, Fluo-8 calcium fluorescence, CHO RD-HGA16 cells; Trace amine-associated receptor 1 (Homo sapiens), Q96RJ0; antagonist; inhibition, % at 3 µM; actives 1.5% (n = 360,000);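 active = inhibition above a per-plate cutoff, the mean inhibition of test compounds on that plate plus 3 SD, cut at about 49% in these data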;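 also: 0% = DMSO plus EC80 beta-PEA response and 100% = DMSO alone without agonist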
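System: CHO RD-HGA16 cells bearing hTAAR1. Reagent: EC80 β-phenethylamine stimulus. Schedule: seeding 17-24 h prior, 75-min 37 °C, 30-min RT dye loading. Signal: Fluo-8 intracellular calcium dye fluorescence, real-time kinetic reads. Read-out: % inhibition from peak post-agonist over basal fluorescence ratio. Benchmarks: vehicle wells and EC80 agonist wells. Replicates: n of 1.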
OX1R antag-2 = antagonists of human orexin 1 receptor (OX1R). Orexin/Hypocretin receptor type 1 (Homo sapiens), O43613. inhibition, % at 6.6 µM. OX1R-expressing cells, FRET antagonist read-out. actives 1.8% (n = 330,000); in the data active = inhibition mostly above about 38%, no sharp cut-off; inactive = mostly below about 40%;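 also: 0% = agonist challenge alone and 100% = reference antagonist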
* hit, by the source's call; · = not tested or not shown.

SMILES	TAAR1 agonist	CHO parental Ca	OX1R antag-1	GPR7 antagonist	TAAR1 antag	OX1R antag-2
CO/N=C/c1ccc(N2CCN(C(=O)c3cccc(C(F)(F)F)c3)CC2)c([N+](=O)[O-])c1	22	12	6	7	54*	15
COc1ccc(C(=O)NC2CC(C)(C)Cc3c2cnn3-c2ccccc2C)c(OC)c1OC (stereo unspecified)	-3	-11	-40	-4	-41	20
Cc1cccn2c(=O)c3cc(C(=O)NC4CCCC4)sc3nc12	0	-10	-5	-2	1	55*
O=C(CCn1nnc2ccccc21)N/N=C\Cc1ccccc1	3	-19	-17	-3	14	36
COc1ccc2cc3cc(C(=O)NCCN4CCN(Cc5ccccc5)CC4)oc3nc2c1	2	-33	-38	-1	13	61
Cc1cccc(OCC(=O)Nc2ccc3oc(=O)ccc3c2)c1C	3	50*	2	5	21	15
Cc1ccn2c(=O)nc(SCC(=O)NCCc3ccccc3)nc2c1	3	-9	-10	·	-2	5
O=C(Nc1nccs1)C1CCCN(S(=O)(=O)c2cccc3cccnc23)C1 (stereo unspecified)	11	-7	-23	-16	50*	43*
Cc1ccc(S(=O)(=O)N2CCN(c3ccnc4cc(Cl)ccc34)CC2)cc1C	8	37*	25	-15	14	55
CC1CN(C(=O)c2ccccc2C(=O)c2ncc[nH]2)CC(C)O1 (stereo unspecified)	40*	1	-8	-6	-25	5
CN(C)c1ccc(-c2csc(C(O)c3cccc(Cl)c3)n2)cc1 (stereo unspecified)	52*	·	·	·	73*	·
COC(=O)c1ccc(/C=C/C(=O)OCC(=O)Nc2sccc2C(N)=O)cc1	·	22	33	·	·	56*
COc1ccc(S(=O)(=O)N2CCOC2CNC(=O)C(=O)NCCc2ccc(S(N)(=O)=O)cc2)cc1 (stereo unspecified)	0	72*	-18	-4	-7	5
O=C(Nc1cccc(C(=O)O)c1)/C(=C\c1ccc2c(c1)OCO2)NC(=O)c1ccc(Br)cc1	5	-8	3	-9	12	19
Cc1cccnc1NC(=O)Nc1cccc2ccccc12	0	-22	-10	-1	-1	45*
O=C(NCCCc1ccc(F)cc1)C1CCC(=O)N(CCN2CCOCC2)C1 (stereo unspecified)	0	-3	-8	0	-37	3
CCOc1ccccc1N1C(=O)c2ccc(S(=O)(=O)c3ccc(C(=O)O)cc3)cc2C1=O	3	9	-11	-1	-14	20
CN(C)S(=O)(=O)c1ccc(Cl)c(C(=O)NC2CCCCCCC2)c1	1	-19	-20	5	-9	21
O=C(CSc1cn(CCNC(=O)c2ccccc2)c2ccccc12)NCc1ccco1	2	-14	-11	13	7	41*
CC(CC12CC3CC(CC(C3)C1)C2)NCc1ccccc1O (stereo unspecified)	39*	-17	-20	17	1	6
O=C(c1cc(COc2ccc(F)cc2Cl)on1)N1CCC(OCc2cccnc2)CC1	5	61*	45*	-6	-10	57
Cc1c(Br)c([N+](=O)[O-])nn1C(C)C(=O)N1CCc2ccccc2C1 (stereo unspecified)	40*	-13	-10	8	4	29
CC(C)NCc1cc(Br)ccc1OCc1ccccc1	43*	-14	-30	6	15	9
Nn1c(SC/C=C/c2ccccc2)nnc1-c1cccnc1	4	-7	1	13	5	1
Cc1ccc(C(=O)N2NC(c3ccc(F)cc3)C3C(=O)N(c4ccc(C)c(C)c4)C(=O)C32)cc1 (stereo unspecified)	38*	-1	2	-6	5	2
SMILES	TAAR1 agonist	CHO parental Ca	OX1R antag-1	GPR7 antagonist	TAAR1 antag	OX1R antag-2
O=C(Nc1ccccc1)c1ccc2nc(-c3ccco3)c(-c3ccco3)nc2c1	1	-24	71*	-1	0	102*
COc1ccc(C(=O)NCC(c2ccco2)N2CCc3ccccc3C2)cc1 (stereo unspecified)	40*	-10	-20	·	6	24
CCc1ccc(OCCNc2cc(N3CCNC(C)C3)ccc2[N+](=O)[O-])cc1 (stereo unspecified)	43*	7	17	·	8	6
S=C1Cc2ccccc2N1	43*	·	·	-11	3	·
FC(F)(F)c1nc(SCc2ccccc2)n[nH]1	1	0	-3	·	-33	25
O=C(CCCn1c(=O)c2cccn2c2cccnc21)NCc1cccc(Br)c1	4	-5	-2	19	26	31
CCCCN1C(=O)C(CC(=O)NCCc2ccccn2)CC(C(=O)N2CCCCCC2)=C1C (stereo unspecified)	28	·	·	·	-14	·
Cc1cc(N2CCN(CC(C)(C)O)C[C@H]2C)ccc1N1CCN(Cc2ccccc2)[C@@H](C)C1	2	·	·	·	-24	·
CCN1/C(=C/c2ccc3cc(C)ccc3[n+]2CC)Sc2ccccc21	26	89*	86*	44*	56*	103*
CN(CCOc1ccccc1)C(=O)c1cc([N+](=O)[O-])cc([N+](=O)[O-])c1	10	-9	-13	2	8	38*
CCc1ccc(-c2cc(C)no2)cc1S(=O)(=O)N1CC(=O)Nc2ccccc21	1	2	2	28	3	24
COc1ccc(-c2cc(NC(C)=O)c3ncc(-c4cccc(C(C)=O)c4)n3c2)cc1OC	5	·	·	·	27	·
O=C(N/C(=C\c1ccc([N+](=O)[O-])cc1)C(=O)N1CCCCC1)c1ccccc1Br	2	-28	-31	-4	17	51*
COc1cc(-c2coc3c(C(=O)NCc4ccc(OC)c(OC)c4)cccc23)ccc1O	12	·	·	·	66*	·
Cc1cc(C(=O)CSc2nc3ccccc3c(=O)n2C)c(C)n1CC1CCCO1 (stereo unspecified)	·	·	·	11	·	·
C/C(=N\N=c1/sc2ccccc2n1C)c1ccccn1	2	-23	-6	8	-30	62*
